Assay results: PMC9401513 (Clinical Cancer Research, 2021)

Tested on: patients with advanced solid tumors
Test: Adverse events graded by NCI-CTCAE v4.03 in phase I patients
Assay type: in vivo, human
Outline: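 Test compound was given by IV infusion over about 60 min every 3 weeks in sequential dose-escalation cohorts to adults with advanced solid tumors (ECOG 0–1). Adverse events were graded by NCI-CTCAE v4.03 over all cycles and tabulated as treatment-related by dose level. G-CSF was permitted after cycle 1. Antiemetics and corticosteroids were given at the physician's discretion.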

[1] = 0.2 mg/kg every 3 weeks, all cycles, 2 evaluable pts
[2] = 0.5 mg/kg every 3 weeks, all cycles, 2 evaluable pts
[3] = 1.25 mg/kg every 3 weeks, all cycles, 2 evaluable pts
[4] = 2.1 mg/kg every 3 weeks, all cycles, 4 evaluable pts
[5] = 2.8 mg/kg every 3 weeks, all cycles, 96 evaluable pts
[6] = 3.7 mg/kg every 3 weeks, all cycles, 6 evaluable pts
[7] = every 3 weeks, all cycles, N = 112

B1: cofetuzumab pelidotin (conjugate, chains of the INN, looked up)
VH: QVQLVQSGPEVKKPGASVKVSCKASGYTFTDYAVHWVRQAPGKRLEWIGVISTYNDYTYNNQDFKGRVTMTRDTSASTAYMELSRLRSEDTAVYYCARGNSYFYALDYWGQGTSVTVSS
VL: EIVLTQSPATLSLSPGERATLSCRASESVDSYGKSFMHWYQQKPGQAPRLLIYRASNLESGIPARFSGSGSGTDFTLTISSLEPEDFAVYYCQQSNEDPWTFGGGTKLEIK
modifications: auristatin-0101 payload, vc linker
Number of AEs (TRAEs) [1]: 1 n (%) | Pts discontinued due to AEs (TRAEs) [1]: 0 n (%) | Pts with AEs (TRAEs) [1]: 1 (50.0) n (%) | Pts with G3/G4 AEs (TRAEs) [1]: 1 (50.0) n (%) | Pts with SAEs (TRAEs) [1]: 0 n (%) | Pts with dose reduction and temporary discontinuation due to AEs (TRAEs) [1]: 0 n (%) | Pts with dose reduction due to AEs (TRAEs) [1]: 0 n (%) | Pts with temporary discontinuation due to AEs (TRAEs) [1]: 0 n (%) | Number of AEs (TRAEs) [2]: 1 n (%) | Pts discontinued due to AEs (TRAEs) [2]: 0 n (%) | Pts with AEs (TRAEs) [2]: 1 (50.0) n (%) | Pts with G3/G4 AEs (TRAEs) [2]: 0 n (%) | Pts with SAEs (TRAEs) [2]: 0 n (%) | Pts with dose reduction and temporary discontinuation due to AEs (TRAEs) [2]: 0 n (%) | Pts with dose reduction due to AEs (TRAEs) [2]: 0 n (%) | Pts with temporary discontinuation due to AEs (TRAEs) [2]: 0 n (%) | Number of AEs (TRAEs) [3]: 6 n (%) | Pts discontinued due to AEs (TRAEs) [3]: 0 n (%) | Pts with AEs (TRAEs) [3]: 1 (50.0) n (%) | Pts with G3/G4 AEs (TRAEs) [3]: 0 n (%) | Pts with SAEs (TRAEs) [3]: 0 n (%) | Pts with dose reduction and temporary discontinuation due to AEs (TRAEs) [3]: 0 n (%) | Pts with dose reduction due to AEs (TRAEs) [3]: 0 n (%) | Pts with temporary discontinuation due to AEs (TRAEs) [3]: 0 n (%) | Number of AEs (TRAEs) [4]: 28 n (%) | Pts discontinued due to AEs (TRAEs) [4]: 1 (25.0) n (%) | Pts with AEs (TRAEs) [4]: 4 (100.0) n (%) | Pts with G3/G4 AEs (TRAEs) [4]: 0 n (%) | Pts with SAEs (TRAEs) [4]: 1 (25.0) n (%) | Pts with dose reduction and temporary discontinuation due to AEs (TRAEs) [4]: 0 n (%) | Pts with dose reduction due to AEs (TRAEs) [4]: 0 n (%) | Pts with temporary discontinuation due to AEs (TRAEs) [4]: 0 n (%) | Number of AEs (TRAEs) [5]: 475 n (%) | Pts discontinued due to AEs (TRAEs) [5]: 2 (2.1) n (%) | Pts with AEs (TRAEs) [5]: 84 (87.5) n (%) | Pts with G3/G4 AEs (TRAEs) [5]: 40 (41.7) n (%) | Pts with SAEs (TRAEs) [5]: 9 (9.4) n (%) | Pts with dose reduction and temporary discontinuation due to AEs (TRAEs) [5]: 3 (3.1) n (%) | Pts with dose reduction due to AEs (TRAEs) [5]: 7 (7.3) n (%) | Pts with temporary discontinuation due to AEs (TRAEs) [5]: 16 (16.7) n (%) | Number of AEs (TRAEs) [6]: 27 n (%) | Pts discontinued due to AEs (TRAEs) [6]: 0 n (%) | Pts with AEs (TRAEs) [6]: 5 (83.3) n (%) | Pts with G3/G4 AEs (TRAEs) [6]: 3 (50.0) n (%) | Pts with SAEs (TRAEs) [6]: 0 n (%) | Pts with dose reduction and temporary discontinuation due to AEs (TRAEs) [6]: 1 (16.7) n (%) | Pts with dose reduction due to AEs (TRAEs) [6]: 0 n (%) | Pts with temporary discontinuation due to AEs (TRAEs) [6]: 0 n (%) | patients reporting headache after infusion on cycle 1, day 1 or 2 (all patients, every 3 weeks and every 2 weeks cohorts): 29 patients | grade 1–2 peripheral sensory neuropathy (every 2 weeks, N = 25): 20% | grade 3 peripheral sensory neuropathy (every 2 weeks, N = 25): 8% | patients discontinued because of a TRAE (every 2 weeks, N = 25): 4% | patients with dose reduction (every 2 weeks, N = 25): 16% | patients with grade ≥ 3 all-cause AEs (every 2 weeks, N = 25): 72% | temporary discontinuations due to TRAEs (every 2 weeks, N = 25): 44% | treatment-related grade 3–4 neutropenia (every 2 weeks, N = 25): 24% | patients died on study (every 2 weeks, N = 25, disease progression): 16% | deaths because of a treatment-related AE (every 3 weeks and every 2 weeks): None of the patients died because of a treatment-related AE | treatment-emergent, all-cause AEs (every 3 weeks or every 2 weeks): all patients | treatment-related grade 5 AEs (every 3 weeks regimen): ^aNo treatment-related grade 5 AEs were observed with the every 3 weeks regimen. | febrile neutropenia (every 3 weeks, N = 112): 2.7% | grade ≥ 3 treatment-related neutropenia (every 3 weeks, N = 112): 25% | patients discontinued because of a TRAE (every 3 weeks, N = 112): 2.7% | patients with dose reduction (every 3 weeks, N = 112): 6.3% | patients with grade ≥ 3 all-cause AEs (every 3 weeks, N = 112): 79.4% | temporary discontinuations due to TRAEs (every 3 weeks, N = 112): 14.3% | treatment-related peripheral sensory neuropathy (all grade 1 or 2) (every 3 weeks, N = 112): 12.5% | patients died on study (every 3 weeks, N = 112, mostly disease progression): 15.2% | TRAE Alopecia, Grade 1 [7]: 13 (11.6) n (%) | TRAE Alopecia, Grade 2 [7]: 33 (29.5) n (%) | TRAE Alopecia, Grade 3 [7]: 0 n (%) | TRAE Alopecia, Grade 4 [7]: 0 n (%) | TRAE Alopecia, Total [7]: 46 (41.1) n (%) | TRAE Arthralgia, Grade 1 [7]: 16 (14.3) n (%) | TRAE Arthralgia, Grade 2 [7]: 2 (1.8) n (%)
